Assay outcomes: PubChem BioAssay, several laboratories
Shown is part of a subset that was picked to be rich in hits.
T cruzi inh: T. cruzi replication inhibition; AID 1885; 300,000 tested, 1.4% active; inhibition, % (no concentration beside the values); T. cruzi beta-gal in NIH3T3, luminescence, 90 h;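 active = mean inhibition across valid replicates above about 55%, limit read from the data; inconclusive = mean below that limit but half or more replicates reach it; inactive = mean below it, under half of replicates reach it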;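 also: signal also drops with host cell toxicity which is not excluded here; higher percent means less beta-gal luminescence so fewer parasites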
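System: mouse NIH/3T3 fibroblasts infected with β-gal-expressing T. cruzi Tulahuen C4 / Input: NIH/3T3 cells, 5,000 per well / Buffer or medium: Low-serum DMEM with 2% FBS / Probe or stimulus: 5000 reporter trypomastigotes per well / Schedule: ≥90 h infection period, 3 h prior cell attachment / Measured by: GalScreen luminescence, 60 min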
NALP1 yeast inh: inhibitors of NALP1 inflammasome in yeast; S. cerevisiae NALP1/ASC/caspase-1 growth, X-gal OD620, 72 h; 280,000 tested, 0.61% active; AID 2071; inhibition, % at 10 µM; in the data active = inhibition mostly above about 24%, no sharp cut-off; inactive = mostly below about 32%
Calb FLC: C. albicans growth modulation with fluconazole | C. albicans CaCi-2 + fluconazole, Alamar Blue growth, 48 h | growth inhibition, % (no concentration beside the values) | AID 1979 | 300,000 tested, 0.57% active;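 active = growth inhibition above about 58% in most replicates, limit read from the data, passing the limit was not always enough; inconclusive = exactly half the replicates above a set limit; inactive = most replicates below a set limit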;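 also: all wells also contain fluconazole at 8 µg/ml as a sub-toxic cotreatment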
PolyA inh: blocks polyadenylation in yeast reporter cells | S. cerevisiae SKY197-pL101 polyadenylation reporter, beta-gal luminescence; efflux-impaired pdr1/pdr3 knockout yeast; score 100 = 6 SD above DMSO | activity score, % at 12 µM | 300,000 tested, 0.02% active;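 active = lowest replicate activity score at least 50, where 100 means six control SD above control mean; inconclusive = lowest score under 50 but half or more replicates reach 50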;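 also: yeast exposed to compound for 9 h at 30 °C; higher score means more reporter readthrough which indicates perturbed polyadenylation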
NALP3 yeast inh: blocks the NALP3 inflammasome reconstituted in yeast. 330,000 tested, 0.39% active. inhibition, % at 10 µM. Yeast reconstituted NLRP3/ASC/caspase-1, beta-gal luminescence, 24 h;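 active = inhibition of 50% or more; inactive = inhibition below 50%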
Lmaj promast: reduces viability of Leishmania major promastigotes; AID 1063; resazurin fluorescence viability; 200,000 tested, 9% active; inhibition, % at 10 µM; in the data active = inhibition above about 50%;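 also: promastigotes grown with compound for 44 hours at 28 °C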
Numbers stand for hits.

Results for CCOC(=O)c1cnc2ccc(OCC)cc2c1NCCCN1CCOCC1 ?
T cruzi inh: inactive; NALP1 yeast inh: inactive; Calb FLC: inactive; PolyA inh: inactive; NALP3 yeast inh: inactive

What do the screens show for `Cc1ccc(OCc2cc(C(=O)NCc3cn4ccccc4n3)no2)cc1C`?
T cruzi inh: inactive; NALP1 yeast inh: inactive; Calb FLC: inactive; PolyA inh: inactive; NALP3 yeast inh: inactive

What do the screens show for `O=[N+]([O-])c1cccc(S(=O)(=O)c2ccc(N3CCCCC3)c([N+](=O)[O-])c2)c1`?
T cruzi inh: inactive; NALP1 yeast inh: inactive; Calb FLC: inactive; PolyA inh: inactive; NALP3 yeast inh: inactive; Lmaj promast: inactive

How did Cc1ccc(OCCN2CCCC2)cc1 do in these assays?
T cruzi inh: inactive; Calb FLC: inactive; PolyA inh: inactive; NALP3 yeast inh: inactive

Results for CN(C)CC#CCOC(c1ccccc1)c1ccccc1 ?
T cruzi inh: inactive; NALP1 yeast inh: inactive; Calb FLC: inactive; PolyA inh: inactive; NALP3 yeast inh: inactive; Lmaj promast: 99.2

Results for CC(C)CC(c1nnnn1CCc1ccccc1)N1CCC(C(N)=O)CC1 (configuration not stated) ?
T cruzi inh: inactive; NALP1 yeast inh: inactive; Calb FLC: inactive; PolyA inh: inactive; NALP3 yeast inh: inactive; Lmaj promast: inactive

Results for COc1cc(/C=N/NC(=O)CSc2ccccn2)ccc1OC(C)C ?
T cruzi inh: inactive; NALP1 yeast inh: inactive; Calb FLC: inactive; PolyA inh: inactive; NALP3 yeast inh: inactive

How did CCN(CC)C(=O)Cn1c(=O)n(CC(=O)N2CCCCC2)c(=O)c2sccc21 do in these assays?
T cruzi inh: inactive; NALP1 yeast inh: inactive; Calb FLC: inactive; PolyA inh: inactive; NALP3 yeast inh: inactive

How did CC(/C=C/c1ccccc1)=N/NC(=O)c1cccc(Br)c1 do in these assays?
T cruzi inh: inactive; NALP1 yeast inh: inactive; Calb FLC: inactive; PolyA inh: inactive; NALP3 yeast inh: inactive; Lmaj promast: 72

Results for C/C(=N\OCC(=O)Nc1nc2ccccc2s1)c1ccccc1 ?
T cruzi inh: inactive; NALP1 yeast inh: inactive; Calb FLC: inactive; PolyA inh: inactive; NALP3 yeast inh: inactive; Lmaj promast: inactive

How did COc1ccc(Nc2nc(Cl)nc(NCCO)n2)cc1 do in these assays?
T cruzi inh: inactive; NALP1 yeast inh: inactive; Calb FLC: inactive; PolyA inh: inactive; NALP3 yeast inh: inactive; Lmaj promast: inactive

What do the screens show for `CN1CCN(S(=O)(=O)c2ccc(NC(=S)NC(=O)C3CCCC3)cc2)CC1`?
T cruzi inh: inactive; NALP1 yeast inh: inactive; Calb FLC: inactive; PolyA inh: inactive; NALP3 yeast inh: inactive; Lmaj promast: inactive

Results for COc1cc2c(cc1OC)CN(Cc1cc(=O)oc3cc(C)c(Cl)cc13)CC2 ?
T cruzi inh: inactive; NALP1 yeast inh: inactive; Calb FLC: inactive; PolyA inh: inactive; NALP3 yeast inh: inactive; Lmaj promast: 60

What do the screens show for `CN(C)CC/C=C1/c2ccccc2CS(=O)(=O)c2ccccc21`?
T cruzi inh: inactive; Calb FLC: inactive; PolyA inh: inactive; NALP3 yeast inh: inactive

Results for CCn1c(=O)n(CC)c2cc(S(=O)(=O)NCCOc3ccccc3)c(C)cc21 ?
T cruzi inh: inactive; NALP1 yeast inh: inactive; Calb FLC: inactive; PolyA inh: inactive; NALP3 yeast inh: inactive; Lmaj promast: 99.5

How did COc1ccc(NC(=O)/C(=C\c2ccncc2)NC(=O)c2ccccc2)cc1 do in these assays?
T cruzi inh: inactive; NALP1 yeast inh: inactive; Calb FLC: inactive; PolyA inh: inactive; NALP3 yeast inh: inactive; Lmaj promast: inactive

How did O=C(CNC1CCCC1)Nc1cc(Cl)ccc1[N+](=O)[O-] do in these assays?
T cruzi inh: inactive; NALP1 yeast inh: 44.8; Calb FLC: inactive; PolyA inh: inactive; NALP3 yeast inh: inactive

What do the screens show for `Cc1ccc(C)c(N2CCN(CCCNC(=O)Cn3cccc3C(=O)c3ccccc3C)CC2)c1`?
T cruzi inh: inactive; NALP1 yeast inh: inactive; Calb FLC: inactive; PolyA inh: inactive; NALP3 yeast inh: inactive; Lmaj promast: 93

What do the screens show for `CCc1ccc(-c2nc(CN3CCC(C(=O)N4CCN(c5ccccc5)CC4)CC3)c(C)o2)cc1`?
T cruzi inh: inactive; NALP1 yeast inh: inactive; Calb FLC: inconclusive; PolyA inh: inactive; NALP3 yeast inh: inactive; Lmaj promast: 82

Results for CC(=O)Nc1ccccc1/C=C/c1ccc2c(C)cc(C)c(O)c2n1 ?
T cruzi inh: inactive; NALP1 yeast inh: inactive; Calb FLC: 109; PolyA inh: inactive; NALP3 yeast inh: inactive; Lmaj promast: inactive

Results for CC1CCCCN1C(=O)CSc1nc2cc3c(cc2c(=O)n1Cc1ccc2c(c1)OCO2)OCO3 (configuration not stated) ?
T cruzi inh: inactive; NALP1 yeast inh: inactive; Calb FLC: inactive; PolyA inh: inactive; NALP3 yeast inh: inactive; Lmaj promast: 54.1

Results for O=C(COc1ccc(S(=O)(=O)N2CCCC2)cc1)N1CCN(c2ccccc2F)CC1 ?
T cruzi inh: inactive; NALP1 yeast inh: inactive; Calb FLC: inactive; PolyA inh: inactive; NALP3 yeast inh: inactive

How did N#CCCS(=O)(=O)c1nnnn1-c1ccccc1 do in these assays?
NALP1 yeast inh: inactive; Lmaj promast: inactive

How did COc1ccc(Cn2nnnc2C(c2ccccn2)N2CCN(c3cc(Cl)ccc3C)CC2)cc1 (configuration not stated) do in these assays?
T cruzi inh: 65; NALP1 yeast inh: inactive; Calb FLC: inactive; PolyA inh: inactive; NALP3 yeast inh: inactive; Lmaj promast: inactive

How did O=C(Nc1nc(-c2ccc(S(=O)(=O)N3CCCC3)cc2)cs1)c1cccs1 do in these assays?
NALP1 yeast inh: inactive; NALP3 yeast inh: inactive; Lmaj promast: 99.8

Results for COc1ccc(C(=O)NC(=S)N(C)C2CCCCC2)cc1Br ?
T cruzi inh: 59.5; NALP1 yeast inh: inactive; Calb FLC: inactive; PolyA inh: inactive; NALP3 yeast inh: inactive

What do the screens show for `O=C1c2[nH]nc(-c3ccccc3O)c2C(c2cccc(Cl)c2)N1Cc1ccco1` (configuration not stated)?
T cruzi inh: inactive; NALP1 yeast inh: inactive; Calb FLC: inactive; PolyA inh: inactive; NALP3 yeast inh: inactive; Lmaj promast: 79.0

How did COc1ccc2cc3cc(C(=O)Nc4ccc5c(c4)OCCO5)oc3nc2c1 do in these assays?
T cruzi inh: inactive; NALP1 yeast inh: inactive; Calb FLC: inactive; PolyA inh: inactive; NALP3 yeast inh: inactive; Lmaj promast: 99.7

How did Cc1nc(N)sc1C(=O)N/N=C/c1ccccc1[N+](=O)[O-] do in these assays?
T cruzi inh: inactive; NALP1 yeast inh: inactive; Calb FLC: inactive; PolyA inh: inactive; NALP3 yeast inh: inactive; Lmaj promast: 91.8

How did OC(COC(c1ccccc1)c1ccccc1)CN1CCc2ccccc2C1 (configuration not stated) do in these assays?
T cruzi inh: inactive; NALP1 yeast inh: inactive; Calb FLC: inactive; PolyA inh: inactive; NALP3 yeast inh: inactive; Lmaj promast: inactive

How did CCc1nnc(NC(=O)CSc2nnc(-c3ccccc3O)n2-c2ccc(C)cc2C)s1 do in these assays?
T cruzi inh: inactive; NALP1 yeast inh: inactive; Calb FLC: inactive; PolyA inh: inactive; NALP3 yeast inh: inactive; Lmaj promast: 98.9

How did O=C(c1cccnc1)N1CCc2ccccc2C1 do in these assays?
T cruzi inh: inactive; NALP1 yeast inh: inactive; Calb FLC: inactive; PolyA inh: inactive; NALP3 yeast inh: inactive; Lmaj promast: inactive
